Experimental data published in PubChem BioAssay AID624067 (The Scripps Research Institute Molecular Screening Center, 2012).
Values joined by “and” are separate entries in the source; they are usually repeats but may differ in a detail not shown here. Equal values may be shown once.

target: Insulin-degrading enzyme (Homo sapiens) (UniProt P14735); experiment: inhibitors of wild-type recombinant IDE, late-stage follow-up, counter-screen for IDE inhibitor project, biochemical, fluorescence polarization, run by assay provider (AID 624067); settings: FAbetaB cleavage
How it was run: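 Assay system: Recombinant WT human IDE | Schedule: Enzyme reaction at 22 °C | Doses: 10 semi-log points, top 100 µM | Benchmarks: High control Ii1 | Technique: Fluorescence polarization, 485/525 nm, avidin capture | Medium: HEPES pH 7.4, NaCl, MgCl2, 0.1% BSA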

Sequence of Insulin-degrading enzyme (Homo sapiens) (P14735 whole entry, looked up): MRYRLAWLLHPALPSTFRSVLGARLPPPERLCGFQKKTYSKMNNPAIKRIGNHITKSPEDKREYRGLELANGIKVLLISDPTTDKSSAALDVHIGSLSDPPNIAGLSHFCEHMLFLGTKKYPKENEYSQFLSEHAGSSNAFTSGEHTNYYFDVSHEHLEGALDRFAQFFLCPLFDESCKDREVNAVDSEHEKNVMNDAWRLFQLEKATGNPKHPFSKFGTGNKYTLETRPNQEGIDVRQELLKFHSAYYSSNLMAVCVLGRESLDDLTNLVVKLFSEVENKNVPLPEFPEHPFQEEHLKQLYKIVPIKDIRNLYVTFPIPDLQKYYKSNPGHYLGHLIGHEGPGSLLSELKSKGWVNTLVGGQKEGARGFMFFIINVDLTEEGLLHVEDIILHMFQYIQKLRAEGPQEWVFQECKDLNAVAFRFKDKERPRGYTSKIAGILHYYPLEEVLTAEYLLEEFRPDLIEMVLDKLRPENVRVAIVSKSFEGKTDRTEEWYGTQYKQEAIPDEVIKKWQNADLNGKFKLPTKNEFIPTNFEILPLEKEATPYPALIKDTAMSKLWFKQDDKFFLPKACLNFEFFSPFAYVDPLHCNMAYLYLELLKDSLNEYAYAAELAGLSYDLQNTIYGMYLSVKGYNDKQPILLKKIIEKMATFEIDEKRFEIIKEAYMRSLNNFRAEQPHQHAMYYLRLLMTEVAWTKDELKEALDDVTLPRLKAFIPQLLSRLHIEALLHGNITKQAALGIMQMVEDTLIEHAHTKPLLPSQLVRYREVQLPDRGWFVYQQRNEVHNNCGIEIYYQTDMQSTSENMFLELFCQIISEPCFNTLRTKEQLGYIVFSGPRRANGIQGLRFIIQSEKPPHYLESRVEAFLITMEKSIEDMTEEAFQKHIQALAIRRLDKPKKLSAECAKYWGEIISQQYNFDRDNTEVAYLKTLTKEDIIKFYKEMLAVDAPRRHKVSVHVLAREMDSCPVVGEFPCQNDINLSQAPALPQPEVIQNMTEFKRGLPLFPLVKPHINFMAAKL

For `O=C(Nc1cccc(C(F)(F)F)c1)c1csc(-c2ccncc2)n1`, which IC50 is on record?
The IC50 was 5.3 µM.

`COc1ccc(C(=O)N2CCN(C(=O)C3COc4ccccc4O3)CC2)cc1OC` (stereo not given) was tested. Which IC50 did it give?
The IC50 was 1.9 µM and > 33 µM (inactive).

Which IC50 does the source give for `Clc1cccc(-c2nnc(SCc3nc4ccccc4[nH]3)n2Cc2ccco2)c1` here?
Its IC50 is 3.9 µM.

Which IC50 does the source give for `Cc1cccc(-c2nnc(SCc3nc4ccccc4[nH]3)n2Cc2ccco2)c1` here?
Its IC50 is 5.7 µM and 8.9 µM.

With `O=c1c2ccccc2sn1-c1cc(S(=O)(=O)N2CCOCC2)ccc1N1CCOCC1` as the compound, how does the IC50 read?
The IC50 was 1.4 µM.
